Test results reported in ChEMBL document CHEMBL1150353, “Development of novel antiatherogenic biaryls: design, synthesis, and reactivity” (2008).
Active and inactive are the calls of the source. The calls are words filed in the database; no cut-off is given here.

How the values were obtained:
[1] = Antioxidant activity in HMEC1 cells assessed as inhibition of LDL oxidation at 10 uM after 6 hrs by TBARS assay relative to control; assay type: functional, Homo sapiens, HMEC-1; design: scale not given: the % may be the effect or the level left
How it was run: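 HMEC-1 (sparse proliferative) in serum-free RPMI-1640 with native LDL 100 µg apoB/mL and CuSO4 1 µM, 37 °C, 6 h; compounds added from DMSO (<0.1% final) at 10 µM just before oxidation, in duplicate. TBARS in medium measured fluorimetrically; expressed as % of TBARS with cells and no agent.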

HMEC-1 [2] = assay: Protection against oxidized LDL-induced cytotoxicity in HMEC1 cells assessed as residual cell viability after 24 hrs by MTT assay relative to control; assay type: functional, Homo sapiens
How it was run: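 HMEC-1 exposed 6 h at 37 °C to native LDL (100 µg apoB/mL) with 1 µM CuSO4 in serum-free RPMI, with or without agent (10 µM, DMSO <0.1%); toxicity of the cell-oxidized LDL read by MTT after 24 h, as % of unstimulated cells kept in fresh RPMI without LDL or antioxidant.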

HMEC-1 [3] = assay: (§1) Cytoprotective activity against ultraviolet irradiation oxidized LDL-induced cytotoxicity in HMEC1 cells assessed as residual cell survival at 10 uM for 24 hrs by MTT assay relative to control; assay type: functional; details: Homo sapiens
How it was run: (§2)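 HMEC-1 were exposed to UV-C-oxidized LDL. LDL at 2 mg apoB/mL with 2 µmol/L CuSO₄ was irradiated for 2 h at 254 nm, then added to the medium at 200 µg apoB/mL together with the compound. MTT viability was read after 24 h, as % of unstimulated cells in LDL-free medium. Each value is the mean of four determinations.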

HMEC-1 [4] = assay: Inhibition of 4-hydroxynonenal-induced carbonyl stress in HMEC1 cells assessed as prevention of increase in carbonylated protein level at 10 uM relative to control; assay type: functional, cell-based; details: Homo sapiens
How it was run: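 HMEC-1 were incubated overnight with 50 µM 4-HNE in FCS-free RPMI-1640 with the compound, then washed, scraped and pelleted. Protein was derivatized for 1 h at room temperature with 0.1% DNPH in 2 M HCl, precipitated with TCA, and washed with ethanol/ethyl acetate. It was dissolved in 8 M guanidine buffer (pH 7.4) and read at 365 nm. Results are % of unstimulated control, mean of four experiments.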

U-937 = assay: Inhibition of foam cell formation in LDL exposed human U937 cells assessed as accumulation of red O-stained lipid droplets at 10 uM for 14 hrs by nile red fluorescence assay; assay type: functional, cell-based
How it was run: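 U937 grown in RPMI with 10% FCS were used at subconfluence. They were incubated for 14 h in fresh RPMI containing native LDL (100 µg/mL), 1 µM CuSO₄ and agent (10 µM). Cells were fixed in 10% paraformaldehyde, stained with 0.5 µg/mL Nile Red, scraped and read fluorometrically (ex 460/em 550 nm). Parallel slides were stained with oil red O and hematoxylin and examined microscopically. Data are the mean of three experiments.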

HMEC-1 [5] = assay: Cytoprotective activity against ultraviolet irradiation oxidized LDL and 4-hydroxynonenal-induced cytotoxicity in HMEC1 cells assessed as cell survival at 10 uM after 24 hrs relative to control; assay type: functional, cell-based; details: Homo sapiens
How it was run: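 HMEC-1 were exposed to 4-HNE added directly to the medium, or to UV-oxidized LDL. For the oxidized LDL, LDL at 2 mg apoB/mL with 2 µmol/L CuSO₄ was irradiated with UV-C (254 nm) for 2 h and then added at 200 µg apoB/mL. Compounds were present during exposure. Viability was read by MTT after 24 h, as % of cells in LDL-free medium. Each value is the mean of four determinations.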

[6] = as §1; assay type: functional, Homo sapiens, HMEC-1; how it was run: as §2

SMILES | Activity [1] | Activity (HMEC-1 [2]) | Activity (HMEC-1 [3]) | Activity (HMEC-1 [4]) | Activity (U-937) | Activity (HMEC-1 [5]) | Activity [6]
CCOP(=O)(/C=C/c1cc(OC)c(O)c(-c2cc(C=O)cc(OC)c2O)c1)OCC | 67.5% | 63.5% | – | – | – | – | –
CCOP(=O)(/C=C/c1cc(OC)c(O)c(-c2cc(/C=N/Nc3nncc4ccccc34)cc(OC)c2O)c1)OCC.Cl | 4.1% | 61.2% | Active | – | – | – | –
COc1cc(/C=N/Nc2nncc3ccccc23)cc(-c2cc(/C=N/Nc3nncc4ccccc34)cc(OC)c2O)c1O.Cl | 2.8% | 82% | – | Active | Active | Active | 80%
CCOP(=O)(/C=C/c1cc(OC)c(O)c(-c2cc(/C=C/P(=O)(OCC)OCC)cc(OC)c2O)c1)OCC | 67.4% | 66% | – | – | Active | – | –
CC(C)(Sc1cc(C(C)(C)C)c(O)c(C(C)(C)C)c1)Sc1cc(C(C)(C)C)c(O)c(C(C)(C)C)c1 [PROBUCOL] | 10% | 92% | – | – | – | – | –
COc1cc(C=O)cc(-c2cc(C=O)cc(OC)c2O)c1O | 86.2% | 40.5% | – | – | – | – | –
COc1cc(/C=N/NC(=O)c2ccncc2)cc(-c2cc(/C=N/NC(=O)c3ccncc3)cc(OC)c2O)c1O | 83% | 13.5% | – | inactive | – | – | –
Cc1c(C)c2c(c(C)c1O)CC[C@@](C)(CCC[C@H](C)CCC[C@H](C)CCCC(C)C)O2 [ALPHA-TOCOPHEROL] | 55% | 29% | – | – | – | – | –
CCOP(=O)(/C=C/c1cc(OC)c(O)c(-c2cc(/C=N/NC(=O)c3ccncc3)cc(OC)c2O)c1)OCC | 67.5% | 31.2% | – | – | – | – | –
